Measurements reported in ChEMBL document CHEMBL1149349, “Identification of novel pyrazole acid antagonists for the EP1 receptor” (Bioorg Med Chem Lett, 2006).
Converted amounts (≈) assume the structure as drawn.

Columns and labels:
[1] = molecular target: T1, Prostaglandin E2 receptor EP1 subtype (Homo sapiens, UniProt P34995); assay: Antagonist activity at EP1 receptor expressed in CHO-K1 cells assessed as inhibition of PGE2-stimulated calcium ion mobilization by FLIPR assay; format: functional, cell-based
T1 sequence (P34995 whole entry): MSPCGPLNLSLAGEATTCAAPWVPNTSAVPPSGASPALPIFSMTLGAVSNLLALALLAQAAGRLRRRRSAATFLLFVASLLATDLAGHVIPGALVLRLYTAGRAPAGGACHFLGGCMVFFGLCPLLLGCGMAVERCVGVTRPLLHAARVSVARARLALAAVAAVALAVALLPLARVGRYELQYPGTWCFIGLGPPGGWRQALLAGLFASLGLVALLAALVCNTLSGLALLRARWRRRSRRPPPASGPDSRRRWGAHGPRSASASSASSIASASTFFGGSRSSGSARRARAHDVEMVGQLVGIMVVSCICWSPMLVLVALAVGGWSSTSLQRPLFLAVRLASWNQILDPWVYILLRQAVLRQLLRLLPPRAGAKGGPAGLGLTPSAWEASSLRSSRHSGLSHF
Outline: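 Stably EP1- or EP3-transfected CHO-K1 whole cells loaded with the calcium-sensitive dye Fluo-3. Inhibition of PGE₂-evoked intracellular Ca²⁺ mobilisation measured, reported as pKi.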

[2] = molecular target: Prostaglandin E2 receptor EP3 subtype (Homo sapiens) (UniProt P43115); assay: Inhibition of PGE2-induced intracellular Ca2+ mobilisation (FLIPR) at EP3 receptor expressed in CHO-K1 cells
Sequence of Prostaglandin E2 receptor EP3 subtype (Homo sapiens) (P43115 whole entry, looked up): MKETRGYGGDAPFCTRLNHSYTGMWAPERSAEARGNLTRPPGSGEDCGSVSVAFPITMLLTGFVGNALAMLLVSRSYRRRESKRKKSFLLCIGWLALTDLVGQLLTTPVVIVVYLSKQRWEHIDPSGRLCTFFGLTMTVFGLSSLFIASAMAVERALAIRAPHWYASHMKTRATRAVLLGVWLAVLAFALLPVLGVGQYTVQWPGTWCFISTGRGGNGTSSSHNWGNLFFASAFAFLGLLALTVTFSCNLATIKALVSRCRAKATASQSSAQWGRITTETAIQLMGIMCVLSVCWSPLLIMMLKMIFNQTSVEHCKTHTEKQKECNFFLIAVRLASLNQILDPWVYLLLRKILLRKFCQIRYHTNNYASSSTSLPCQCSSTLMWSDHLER

[3] = molecular target: T1, Prostaglandin E2 receptor EP1 subtype; assay: Displacement of [3H]PGE2 from EP1 receptor expressed in CHO-K1 cells; format: cell-based
Outline: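 Membranes from cells expressing the receptor, incubated with test compound and [³H]PGE₂ (3 nM final) for 30 min at 30 °C. Bound radioactivity read by liquid scintillation counting. Values are means of at least four experiments.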

Rattus norvegicus [4] = organism: Rattus norvegicus; assay: Activity against Freund's complete adjuvant-induced inflammatory pain in rat; format: functional
[5] = Tmax in rat at 3 mg/kg, po; format: ADME, organism-based; set-up: dose 3 mg/kg, route oral; details: in vivo
Outline: (§1)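 Oral dosing with drug levels measured in blood. Cmax, Tmax and AUC normalised to dose were derived from the blood concentration–time profile.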

Cytochrome P450 3A4 = Cytochrome P450 3A4 (Homo sapiens, UniProt P08684); assay: Inhibition of CYP450 3A4; format: ADME
Sequence of Cytochrome P450 3A4 (P08684 whole entry, canonical isoform): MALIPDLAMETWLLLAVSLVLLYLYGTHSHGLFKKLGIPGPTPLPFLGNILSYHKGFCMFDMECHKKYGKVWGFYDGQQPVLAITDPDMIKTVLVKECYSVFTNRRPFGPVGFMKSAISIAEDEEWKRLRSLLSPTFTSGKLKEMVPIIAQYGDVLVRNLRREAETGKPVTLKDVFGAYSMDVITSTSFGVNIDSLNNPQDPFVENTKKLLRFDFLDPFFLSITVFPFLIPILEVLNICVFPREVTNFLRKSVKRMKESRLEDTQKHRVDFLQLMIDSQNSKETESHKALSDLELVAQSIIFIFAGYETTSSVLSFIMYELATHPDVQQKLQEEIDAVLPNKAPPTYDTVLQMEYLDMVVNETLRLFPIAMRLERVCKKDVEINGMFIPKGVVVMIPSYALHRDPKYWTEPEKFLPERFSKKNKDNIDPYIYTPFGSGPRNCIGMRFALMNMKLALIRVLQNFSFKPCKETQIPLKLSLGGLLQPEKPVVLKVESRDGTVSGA
Outline: (§2)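 In vitro CYP450 inhibition run by the Gentest protocol, with IC₅₀ determined for each isoform.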

Rattus norvegicus [6] = assay: AUC/dose in rat at 3 mg/kg, po; format: ADME, organism-based, Plasma; set-up: dose 3 mg/kg, route oral; details: in vivo; outline: as §1
Rattus norvegicus [7] = assay: AUC in rat at 3 mg/kg, po; format: ADME, organism-based, Plasma; set-up: dose 3 mg/kg, route oral; details: in vivo; outline: as §1
Liver microsomes [8] = assay: Intrinsic clearance in human liver microsome; format: ADME
[9] = Cmax in rat at 3 mg/kg, po; format: ADME, organism-based; set-up: dose 3 mg/kg, route oral; details: in vivo; outline: as §1
[10] = Distribution coefficient, log D at pH 7.4; format: physicochemical; details: octanol/water
Cytochrome P450 2C19 = Cytochrome P450 2C19 (Homo sapiens, UniProt P33261); assay: Inhibition of CYP450 2C19; format: ADME; outline: as §2
Sequence of Cytochrome P450 2C19 (P33261 whole entry): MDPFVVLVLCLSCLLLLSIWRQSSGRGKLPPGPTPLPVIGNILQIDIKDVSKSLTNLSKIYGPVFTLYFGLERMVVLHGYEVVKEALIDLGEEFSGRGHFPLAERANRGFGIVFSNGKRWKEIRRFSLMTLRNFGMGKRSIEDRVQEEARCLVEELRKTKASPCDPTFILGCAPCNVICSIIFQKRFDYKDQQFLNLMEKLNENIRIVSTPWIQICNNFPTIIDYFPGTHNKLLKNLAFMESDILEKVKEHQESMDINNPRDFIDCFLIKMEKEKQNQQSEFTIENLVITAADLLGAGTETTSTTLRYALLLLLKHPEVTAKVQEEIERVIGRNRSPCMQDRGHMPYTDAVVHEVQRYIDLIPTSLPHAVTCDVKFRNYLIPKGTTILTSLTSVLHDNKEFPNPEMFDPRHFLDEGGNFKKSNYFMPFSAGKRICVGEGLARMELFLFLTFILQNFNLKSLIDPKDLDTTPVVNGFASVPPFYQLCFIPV

Liver microsomes [11] = assay: Intrinsic clearance in rat liver microsome; format: ADME
[12] = Solubility at pH 7.4; format: physicochemical; details: buffer
Cytochrome P450 1A2 = molecular target: T2, Cytochrome P450 1A2 (Homo sapiens, UniProt P05177); assay: Inhibition of CYP450 1A2; format: ADME; outline: as §2
T2 sequence (P05177 whole entry): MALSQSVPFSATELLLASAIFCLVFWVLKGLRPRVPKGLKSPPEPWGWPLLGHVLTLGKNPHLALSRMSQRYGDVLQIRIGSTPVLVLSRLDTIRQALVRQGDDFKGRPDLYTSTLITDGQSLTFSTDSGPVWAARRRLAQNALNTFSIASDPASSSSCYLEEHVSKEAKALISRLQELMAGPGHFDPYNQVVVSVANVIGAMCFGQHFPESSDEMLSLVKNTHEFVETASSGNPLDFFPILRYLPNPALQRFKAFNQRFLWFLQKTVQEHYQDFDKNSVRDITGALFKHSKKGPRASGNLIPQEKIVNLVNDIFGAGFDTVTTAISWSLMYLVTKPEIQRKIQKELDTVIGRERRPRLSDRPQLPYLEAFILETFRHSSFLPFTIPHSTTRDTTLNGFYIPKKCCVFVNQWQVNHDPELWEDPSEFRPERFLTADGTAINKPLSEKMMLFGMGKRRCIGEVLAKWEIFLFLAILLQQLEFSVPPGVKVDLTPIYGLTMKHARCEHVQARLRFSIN

Cytochrome P450 2D6 = Cytochrome P450 2D6 (Homo sapiens, UniProt P10635); assay: Inhibition of CYP450 2D6; format: ADME; outline: as §2
Sequence of Cytochrome P450 2D6 (P10635 whole entry): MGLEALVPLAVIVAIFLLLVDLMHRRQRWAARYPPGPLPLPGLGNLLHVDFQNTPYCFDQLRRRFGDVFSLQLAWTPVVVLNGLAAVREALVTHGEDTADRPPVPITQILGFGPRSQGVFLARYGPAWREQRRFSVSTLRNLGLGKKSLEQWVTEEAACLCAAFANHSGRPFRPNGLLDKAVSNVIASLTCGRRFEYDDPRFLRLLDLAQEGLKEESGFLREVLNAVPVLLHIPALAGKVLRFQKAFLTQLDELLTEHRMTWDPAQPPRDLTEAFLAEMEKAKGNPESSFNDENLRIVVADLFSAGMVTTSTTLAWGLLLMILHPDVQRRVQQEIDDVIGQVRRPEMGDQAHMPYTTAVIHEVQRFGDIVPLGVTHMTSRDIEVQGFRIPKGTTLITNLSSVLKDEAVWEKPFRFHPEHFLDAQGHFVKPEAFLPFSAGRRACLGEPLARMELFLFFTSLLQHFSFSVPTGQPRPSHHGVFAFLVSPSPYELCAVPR

Cytochrome P450 2C9 = Cytochrome P450 2C9 (Homo sapiens, UniProt P11712); assay: Inhibition of CYP450 2C9; format: ADME; outline: as §2
Sequence of Cytochrome P450 2C9 (P11712 whole entry): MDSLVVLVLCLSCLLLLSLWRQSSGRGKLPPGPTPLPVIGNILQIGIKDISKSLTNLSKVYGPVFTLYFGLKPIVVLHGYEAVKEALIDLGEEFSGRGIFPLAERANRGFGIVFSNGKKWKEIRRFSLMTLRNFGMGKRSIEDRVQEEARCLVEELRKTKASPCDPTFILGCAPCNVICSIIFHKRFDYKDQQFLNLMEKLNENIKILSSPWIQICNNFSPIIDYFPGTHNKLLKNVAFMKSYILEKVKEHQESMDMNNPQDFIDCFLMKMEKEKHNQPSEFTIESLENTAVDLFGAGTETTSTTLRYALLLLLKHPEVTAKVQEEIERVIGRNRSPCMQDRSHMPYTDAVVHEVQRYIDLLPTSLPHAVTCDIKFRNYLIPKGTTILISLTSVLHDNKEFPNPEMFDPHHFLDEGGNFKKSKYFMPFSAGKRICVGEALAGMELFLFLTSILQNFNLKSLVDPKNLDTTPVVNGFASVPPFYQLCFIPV

Row | Ki [1] | IC50 [3] | SMILES | further results
1 | > 2 µM |  | O=C(O)c1nn(Cc2cc(Br)ccc2OCc2ccccc2)cc1Cl | 
2 | 0.00794 µM |  | Cc1cc(C(=O)O)nn1Cc1cc(F)ccc1OCc1ccc(F)cc1F | Ki [2]: > 2 µM
3 | 0.00112 µM |  | Cc1cc(C(=O)O)nn1Cc1cc(Cl)ccc1OCc1ccc(F)cc1F | Ki [2]: > 2 µM
4 | 0.339 µM |  | Cc1cc(C(=O)O)nn1Cc1cc(Br)ccc1OCc1cccc([N+](=O)[O-])c1 | 
5 | 0.977 µM |  | CCCCc1cc(C(=O)O)nn1Cc1cc(Br)ccc1OCc1ccccc1 | 
6 | > 2 µM | 5.25 µM | Cc1cc(C(=O)O)nn1Cc1cc(Br)ccc1OCc1cc(C(F)(F)F)cc(C(F)(F)F)c1 | 
7 | 0.0204 µM |  | Cc1cc(C(=O)O)nn1Cc1cc(F)ccc1OCc1ccc(Cl)cc1Cl | 
8 | > 2 µM | 0.676 µM | O=C(O)c1nn(Cc2cc(Br)ccc2OCc2ccccc2)cc1CO | 
9 | 0.0151 µM | 0.00646 µM | Cc1cc(C(=O)O)nn1Cc1cc(Br)ccc1OCc1ccccc1 | ED50 (Rattus norvegicus [4]): 1.3 mg/kg; Tmax [5]: 30 min; IC50 (Cytochrome P450 3A4): > 100 µM; AUC/dose (Rattus norvegicus [6]): 124 kg·min/L; AUC (Rattus norvegicus [7]): 16.3 µM·h; CL (Liver microsomes [8]): 0.6 mL/min/g; Cmax [9]: 5.69 µM; logD [10]: 1.15; IC50 (Cytochrome P450 2C19): > 100 µM; CL (Liver microsomes [11]): < 0.5 mL/min/g; solubility [12]: 0.85 mg/mL (≈ 2120 µM); IC50 (Cytochrome P450 1A2): 21 µM; IC50 (Cytochrome P450 2D6): > 100 µM; IC50 (Cytochrome P450 2C9): > 100 µM
10 | > 2 µM |  | O=C(O)c1cnn(Cc2cc(Br)ccc2OCc2ccccc2)c1 | 
11 | 0.0117 µM | 0.00741 µM | Cc1cc(C(=O)O)nn1Cc1cc(Br)ccc1OCc1ccc(F)cc1 | 
12 | 1.35 µM | 0.427 µM | Cc1cn(Cc2cc(Br)ccc2OCc2ccccc2)nc1C(=O)O | 
13 | 0.00871 µM | 0.00871 µM | Cc1cc(C(=O)O)nn1Cc1cc(Br)ccc1OCc1ccc(Cl)cc1 | 
14 | > 2 µM | 0.457 µM | O=C(O)c1nn(Cc2cc(Br)ccc2OCc2ccccc2)cc1Br | 
15 | 0.00049 µM | 0.000132 µM | Cc1cc(C(=O)O)nn1Cc1cc(Br)ccc1OCc1ccc(Cl)cc1Cl | 
16 | > 2 µM | 2.57 µM | O=C(O)c1nn(Cc2cc(Br)ccc2OCc2ccccc2)cc1C(F)(F)F | 
17 | 0.692 µM | 0.123 µM | O=C(O)c1nn(Cc2cc(Br)ccc2OCc2ccccc2)cc1F | 
18 | 0.129 µM | 0.0178 µM | Cc1cc(C(=O)O)nn1Cc1cc(Br)ccc1OCc1cccc(Br)c1 | 
19 | 1.1 µM | 0.309 µM | Cc1cc(C(=O)O)nn1Cc1cc(Br)ccc1OCc1cccc(C(F)(F)F)c1 | 
20 | > 2 µM |  | O=C(O)c1cn(Cc2cc(Br)ccc2OCc2ccccc2)nn1 | 

Row | Ki [1] | IC50 [3] | SMILES | further results
21 | 1.12 µM |  | Cc1cc(C(=O)O)nn1Cc1cc(Br)ccc1OCc1cc(Cl)cc(Cl)c1 | 
22 | > 2 µM |  | O=C(O)c1cn(Cc2cc(Br)ccc2OCc2ccccc2)cn1 | 
23 | 0.0977 µM | 0.0355 µM | Cc1cc(C(=O)O)nn1Cc1cc(Br)ccc1OCc1ccc(C(F)(F)F)cc1 | 
24 | 0.00263 µM | 0.000525 µM | Cc1cc(C(=O)O)nn1Cc1cc(Br)ccc1OCc1ccc(F)cc1F | 
25 | 0.0692 µM |  | COc1ccccc1COc1ccc(Br)cc1Cn1nc(C(=O)O)cc1C | 
26 | > 2 µM |  | O=C(O)c1ccnn1Cc1cc(Br)ccc1OCc1ccccc1 | 
27 | 0.00832 µM |  | Cc1cc(C(=O)O)nn1Cc1ccccc1OCc1ccc(Cl)cc1Cl | Ki [2]: > 2 µM
28 | 0.00055 µM |  | Cc1cc(C(=O)O)nn1Cc1cc(Cl)ccc1OCc1ccc(Cl)cc1Cl | Ki [2]: > 2 µM
29 | 0.0288 µM | 0.00316 µM | Cc1cc(C(=O)O)nn1Cc1cc(Br)ccc1OCc1ccccc1Cl | 
30 | 0.427 µM | 0.115 µM | Cc1cc(C(=O)O)nn1Cc1cc(Br)ccc1OCc1cccc(Cl)c1 | 
31 | 0.00126 µM | 0.00355 µM | O=C(O)c1cccc(-c2sccc2-c2cc(Cl)ccc2OCc2ccccc2)c1 | 
32 | > 2 µM | 1.23 µM | Cc1cc(C(=O)O)nn1Cc1cc(Br)ccc1OCc1ccc(C(C)(C)C)cc1 | 
33 | 0.525 µM | 0.126 µM | Cc1cccc(COc2ccc(Br)cc2Cn2nc(C(=O)O)cc2C)c1 | 
34 | > 2 µM |  | O=C(O)c1cncn1Cc1cc(Br)ccc1OCc1ccccc1 | 
35 | > 2 µM | 0.575 µM | Cc1cc(C(=O)O)nn1Cc1cc(Br)ccc1OCc1ccc(Cl)c(C(F)(F)F)c1 | 
36 | 0.617 µM | 0.195 µM | O=C(O)c1cc(-c2cccs2)n(Cc2cc(Br)ccc2OCc2ccccc2)n1 | 
37 | 0.105 µM | 0.0148 µM | Cc1cc(C(=O)O)nn1Cc1cc(Br)ccc1OCc1c(F)cccc1F | 
38 | > 2 µM |  | CC(=O)Nc1cc(C(=O)O)nn1Cc1cc(Br)ccc1OCc1ccccc1 | 
39 | 0.055 µM | 0.00977 µM | O=C(O)c1ccn(Cc2cc(Br)ccc2OCc2ccccc2)n1 | 
